Source: PubChem (SRMLSC)
Sampled rows, rich in hits. Any-hit rate of the full collection: about 6.6%.
PostGolgi yeast – growth inhibition of a yeast mutant, post-Golgi transport screen. post-Golgi transport phenotypic cell assay. inhibition, % at 10 µM. actives 0.9% (n = 98,000). AID 739;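 note: yeast cells grown in 1536-well plates; yeast grown about 18 h at 30C before absorbance read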
Ecoli tolC – E. coli tolC mutant growth inhibition. E. coli BW25113 tolC mutant growth, OD615. growth inhibition, % at 10 µM (by protocol). AID 573. actives 2.2% (n = 65,000);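 active = growth inhibition at or above a cutoff equal to the mean over every tested compound plus 3 SD, cut at about 60% in these data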;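 note: growth measured after 20 h incubation at 37 °C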
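System: E. coli ΔtolC::kan strain BW25113; Buffer or medium: LB broth supplemented with 50 µg/mL kanamycin; Compound: 10 µM final, single dose; Incubation: bacterial growth with compound for 20 h at 37 °C; Signal: A615 absorbance measurement; Evaluation: growth inhibition in percent.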
PostGolgi ctrl – growth of the yeast control strain, post-Golgi counter-screen | efflux-deficient yeast background strain, growth absorbance A615, 16 h | inhibition, % at 10 µM | actives 5% (n = 98,000)
Her2 expr inh – Her2 kinase expression inhibition | P04626 | HER2 level % of control, % at 10 µM | AID 645 | actives 0.69% (n = 65,000) | SKBR-3 HER2 protein level, AlphaScreen, 18-24 h; stronger effect = lower value;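 active = HER2 level under 5% of the carrier-only control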;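 note: 100% = DMSO carrier and 0% = 500 nM PU-H71 HSP90 inhibitor; lower value means stronger loss of Her2 protein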
Ecoli WT expand – growth inhibitors of E. coli BW25113 wild type | OD600 absorbance | growth inhibition, % at 100 µM | actives 0.15% (n = 98,000) | AID 710;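 active = growth inhibition above about 50% at one test dose, limit read from the data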;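 note: growth measured after 20 h incubation at 37 °C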
Numbers without * were called inactive; / = no result given. Cut-off read from the data, not from the text of the source, unless noted: active = inhibition above about 30%; inactive = the rest.

SMILES | PostGolgi yeast | Ecoli tolC | PostGolgi ctrl | Her2 expr inh | Ecoli WT expand
CC(C)CCC(C)N=Cc1c(O)n(Cc2ccccc2)c(=O)c2ccccc12 (configuration not stated) | -5 | / | 1 | / | -20
O=C(CSc1ccc(Cl)cc1)N1CCN(c2ccc([N+](=O)[O-])cc2Cl)CC1 | 82* | / | 78* | / | -22
O=C(CCC(=O)OCC(=O)c1ccc(Cl)cc1Cl)Nc1cccc2cccnc12 | 2 | / | 38* | / | 4
Cc1ccc2c(c1)NC(=O)C(N1CCOCC1)(C(F)(F)F)O2 (configuration not stated) | -20 | 3 | 1 | 78 | 1
COc1cc(-c2nc(-c3ccc(NC(=O)c4ccc5c(c4)OCO5)cc3)no2)cc(OC)c1OC | -7 | 13 | -9 | -3.3* | -7
O=C(COC(=O)c1ccccc1Nc1ccc(SC(F)F)cc1)NCc1ccco1 | -4 | / | 32* | / | -5
Cc1ccc(NC(=O)c2ccc(-c3nn(C)c(=O)c4ccccc34)cc2)cc1 | 3 | / | -3 | / | -3
N#CC(C#N)=c1ccc2c(c1)NC1(CCCCC1)N=2 | 6 | -16 | 5 | -26* | 1
CCOC(=O)C1CCCN(c2cc(C)nc3cc(-c4ccc(F)cc4)nn23)C1 (configuration not stated) | 0 | 55 | 42* | 99 | -5
CCCn1c(=O)c(C(=O)NCc2ccccn2)c(O)c2ccccc21 | -5 | 25 | 10 | 83 | -6
O=C(CCSc1nnc(-c2ccncc2)o1)Nc1ccc(Cl)cc1 | 102* | 2 | 99* | 181 | -11
CCOC(=O)N1CCN(CCC(=O)c2ccc(Cl)cc2)CC1 | 1 | -13 | -8 | -6.8* | 25
Cc1nc(CC(=O)c2ccc(O)cc2O)cs1 | 4 | / | -7 | / | 14
COc1cccc(C(=O)NCCn2ccc3ccccc32)c1 | -7 | 12 | 40* | 99 | 5
CCn1c(CNc2cccc(Cl)c2)nnc1SCC(=O)OC1CCCCC1 | 12 | 60* | 23 | 115 | -10
COc1ccccc1CNC(=O)c1cc2c(C)nn(Cc3ccc(F)cc3)c2s1 | -4 | / | 33* | / | -21
COc1ccccc1-c1cc(C(=O)NCc2ccc(Cl)cc2)no1 | 8 | -4 | 6 | 70 | -3
COc1cc(SC)ccc1C(=O)Nc1ccc(S(=O)(=O)N2CCCC2)cc1 | 8 | -11 | 1 | 57 | -9
Cn1c(=O)c2cc(S(=O)(=O)N3CCC(c4ccccc4)CC3)ccc2n(C)c1=O | 29 | -3 | -6 | 94 | -7
COC1CCCCC1Nc1cccc(SC)c1 (configuration not stated) | -6 | 16 | 35* | 93 | 1
COc1ccccc1NC(=O)N(Cc1ccccc1)c1ccccn1 | 19 | 45 | 45* | 109 | -14
CCOC(=O)C1CCCN(C(=O)Cn2nc(CC)n3c(cc4sccc43)c2=O)C1 (configuration not stated) | -4 | 4 | 53* | 100 | 5
CCOCCCNc1nc2c(c(=O)[nH]c(=O)n2C)n1CCCc1ccccc1 | 8 | -13 | 29 | 102 | 1
Nc1nc(C2CCCN2S(=O)(=O)c2ccc(Cl)cc2)cs1 (configuration not stated) | 20 | 3 | 8 | 97 | 2
CCOC(=O)c1cnc(-n2cc(C)cn2)nc1Nc1ccccc1OCC | -5 | 68* | 13 | 72 | 3
SMILES | PostGolgi yeast | Ecoli tolC | PostGolgi ctrl | Her2 expr inh | Ecoli WT expand
COc1ccc(-c2nc(CSCC(=O)NC3CCCc4ccccc43)c(C)o2)cc1 (configuration not stated) | 11 | / | 11 | / | -17
Cc1sc(NC(=O)c2ccco2)c(CN2CCCCC2)c1C | -8 | -9 | 24 | 95 | 10
C=C(C)COc1ccc(-c2[nH]ncc2-c2ccccc2)c(O)c1 | 45* | / | 62* | / | 26
CCCOC(=O)c1ccc(Oc2c(-c3ccc(OC)cc3O)n[nH]c2C)cc1 | -7 | 55 | 5 | 86 | 2
CC(C)Cn1c(=O)c(C(=O)Nc2cnccn2)c(O)c2ccccc21 | 6 | 100* | 39* | 34 | -9
CC(C)c1nc(NCCN2CCOCC2)c(C#N)c2c1COC(C)(C)C2 | 13 | 4 | 60* | 215 | 7
CCOC(=O)CSc1cc(CSc2ccccc2)nc(-c2ccccc2)n1 | -2 | / | 0 | / | 3
O=S1(=O)C=C(Sc2nnc(-c3ccccc3)o2)c2ccccc21 | 88* | 19 | 31* | -9.4* | -1
Cc1cc2c(=O)n(Cc3ccco3)c(SCC(=O)N3CCCc4ccccc43)nc2s1 | 4 | 43 | 32* | 65 | -14
CCOC(=O)CSc1nc(C2CC2)nc2ccccc12 | 4 | 23 | 39* | 106 | 3
Cc1cccc(NC(=O)Cc2coc3ccc4ccccc4c23)n1 | 14 | / | 22 | / | -5
CCCc1nc(SCC(=O)N2CCc3ccccc32)c2c(=O)n(C)c(=O)n(C)c2n1 | / | 1 | / | 59 | /
CN(C)S(=O)(=O)N(Cc1ccc(Br)cc1)c1ccccc1 | 15 | 88* | 13 | 151 | 8
CC(C)(C)C(=O)C(Oc1cccc2nonc12)n1cncn1 (configuration not stated) | 46* | -7 | 17 | 78 | -2
O=C(Nc1ccc(N2CCN(C(=O)c3ccccc3)CC2)cc1)c1cc2ccccc2o1 | -5 | 19 | -2 | 68 | -8
CC1(C)C(C#N)=C(N)OC2=C1C(=O)CCC2 | -3 | -4 | 1 | 83 | 4
O=C1C2C3C=CC(C3)C2C(=O)N1c1ncn[nH]1 (configuration not stated) | 9 | 1 | 35* | 80 | -8
CCc1c(C#N)c(SCCC(=O)Nc2ccc(OC)cc2)nc2c1C(=O)CC(C)(C)C2 | -3 | / | 5 | / | -12
O=C(NCC1CCCO1)c1ccc2c(=O)n(CC3CCCO3)c(=S)[nH]c2c1 (configuration not stated) | -6 | / | -3 | / | 5
O=C(CSc1nnnn1-c1ccc(Cl)cc1)N1CCc2ccccc2C1 | 19 | 1 | 38* | 106 | -16
CCOC(=O)c1sc(NC(=O)c2ccccc2)cc1C | -7 | / | 5 | / | -5
COc1cccc(COc2cc3ccccc3nc2C)c1 | 9 | / | 11 | / | 5
O=C(Nc1nccs1)c1cc(N2CCOCC2)nc2ccccc12 | -1 | 3 | 34* | 103 | 0
O=C(NCc1cccnc1)C1c2ccccc2C(=O)N1Cc1ccco1 (configuration not stated) | -16 | -2 | 0 | 90 | -7
CCOCCCNC(=O)c1cc2sc(Cl)cc2n1CC | 39* | 17 | 7 | 78 | 1
Cc1cc(/C=N/n2cnnc2)c(C)n1-c1cccc(Cl)c1 | 14 | 5 | 7 | 133 | 7
CCOC(=O)C1=C(N)n2c(s/c(=C/c3ccccc3)c2=O)=C(C(=O)OCC)C1c1ccccc1 (configuration not stated) | -20 | / | 0 | / | -8
